Eleven compounds from ChEMBL document CHEMBL3813630, “Coumarin carboxylic acids as monocarboxylate transporter 1 inhibitors: In vitro and in vivo studies as potential anticancer agents” (Bioorg Med Chem Lett, 2016) can be followed below.

Data set [1] addresses T1, Monocarboxylate transporter 1 (Rattus norvegicus, UniProt P53987).
T1 sequence (P53987 whole entry): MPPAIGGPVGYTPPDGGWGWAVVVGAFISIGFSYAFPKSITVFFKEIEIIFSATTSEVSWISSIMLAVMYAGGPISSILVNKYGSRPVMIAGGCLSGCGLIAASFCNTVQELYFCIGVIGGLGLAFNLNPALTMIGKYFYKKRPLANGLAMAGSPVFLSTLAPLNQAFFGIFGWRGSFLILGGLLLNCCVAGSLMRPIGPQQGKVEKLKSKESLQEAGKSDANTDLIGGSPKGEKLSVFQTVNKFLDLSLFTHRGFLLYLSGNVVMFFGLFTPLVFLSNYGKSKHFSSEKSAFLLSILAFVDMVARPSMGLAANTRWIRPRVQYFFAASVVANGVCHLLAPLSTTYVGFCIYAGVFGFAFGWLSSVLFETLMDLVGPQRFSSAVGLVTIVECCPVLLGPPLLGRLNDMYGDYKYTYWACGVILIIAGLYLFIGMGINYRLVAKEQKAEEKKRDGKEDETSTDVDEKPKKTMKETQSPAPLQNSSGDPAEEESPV
The data set is described as follows: Inhibition of MCT1 in rat brain endothelial 4 cells assessed as L-[14C]-Lactate Uptake after 15 mins by scintillation spectrometric analysis. The class given is cell-based.

Data set [2] is described as follows: Cytotoxicity against mouse GL261 cells expressing luc2 assessed as reduction in cell viability after 72 hrs by MTT assay. The class given is functional, cell-based. As to conditions: GL261, 72 h. In a few lines:
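GL261-luc2 cells grown in DMEM, 10% FBS, 50 μg/mL geneticin, penicillin-streptomycin; 5 × 10^3 cells/well, 24 h at 37 °C, 5% CO2, then compound in replicate for 72 h.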
For orientation: Formazan colour is commonly taken as a measure of viable cells.

The test system of data set [3] is MDA-MB-231. The data set can be described thus: Cytotoxicity against human MDA-MB-231 cells expressing luc2 assessed as reduction in cell viability after 72 hrs by MTT assay. It counts as functional, cell-based. As to conditions: MDA-MB-231, 72 h. In a few lines:
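MDA-MB-231 cells grown in DMEM, 10% FBS, penicillin-streptomycin; 5 × 10^3 cells/well, 24 h at 37 °C, 5% CO2, then compound in replicate for 72 h.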

The nature of data set [4]: Permeability across apical side at pH 6.5 to basolateral side at pH 7.4 in human Caco2 cells assessed as compound recovery at 10 uM. The class given is ADME, cell-based. Particulars: caco-2, pH 6.5, 10 µM. (In general: Passage across Caco-2 layers is used to estimate intestinal permeability.)
Data set [5] is described as follows: Permeability across basolateral side at pH 6.5 to apical side at pH 7.4 in human Caco2 cells assessed as compound recovery at 10 uM. It counts as ADME, cell-based. Particulars: caco-2, pH 6.5, 10 µM.
Data set [6] can be described thus: Efflux ratio of permeability from basolateral to apical side over apical to basolateral side in human Caco2 cells. Particulars: caco-2. The class given is ADME, cell-based.
In data set [7] the test system is Mus musculus. The data set can be described thus: Toxicity in CD-1 mouse assessed as change in body weight at 20 mg/kg, ip qd. Particulars: in vivo. The class given is organism-based. In outline: (§1)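 Healthy CD-1 mice were dosed once daily, either 20 mg/kg ip or 100 mg/kg by oral gavage. Control mice received vehicle (10% DMSO in saline). Animals were monitored for mortality, body weight change and apparent side effects, compared with the vehicle group. The study was conducted by GenScript under an approved IACUC protocol.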

The subject of data set [8] is Mus musculus. The data set can be described thus: Toxicity in CD-1 mouse assessed as change in body weight at 100 mg/kg, administered via oral gavage qd. It counts as organism-based. Particulars: in vivo. In a few lines:
as §1

For data set [9], the system named is Mus musculus. The data set can be described thus: Toxicity in CD-1 mouse assessed as visible toxic effects at 20 mg/kg, ip qd. The class given is organism-based. Particulars: in vivo. In a few lines: as §1
Data set [10] relates to Mus musculus. The data set is described as follows: Toxicity in CD-1 mouse assessed as visible toxic effects at 100 mg/kg, administered via oral gavage qd. As to conditions: in vivo. It counts as organism-based. In outline: as §1
The test system of data set [11] is Mus musculus. The data set can be described thus: Toxicity in CD-1 mouse assessed as mortality at 20 mg/kg, ip qd. The class given is organism-based. As to conditions: in vivo. In outline: as §1
In data set [12] the test system is Mus musculus. The data set is described as follows: Toxicity in CD-1 mouse assessed as mortality at 100 mg/kg, administered via oral gavage qd. It counts as organism-based. As to conditions: in vivo. In outline:
as §1

The nature of data set [13]: Antitumor activity against MCT1 expressing mouse GL261 cells coexpressing luc2 syngrafted in C57BL/6 mouse assessed as tumor growth inhibition at 20 mg/kg, ip qd. It counts as functional. As to conditions: C57BL/6, GL261, ip, read-out: TGI. In outline:
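GL261-luc2 cells (5 × 10^6) in 1:1 matrigel-PBS injected into right flank of C57BL/6 mice (male and female); randomized, n = 6; dosing began at tumor volume 200 mm3; vehicle 10% DMSO in saline. Caliper measurement every 2–3 days, V = ab²/2. At study end tumors excised and weighed; % inhibition = [(C − T)/C] × 100 on mean tumor weights. Mann-Whitney test.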

The test system of data set [14] is MDA-MB-231. The data set can be described thus: Antitumor activity against MCT4 expressing human MDA-MB-231 cells coexpressing luciferase xenografted in SCID mouse assessed as tumor growth inhibition at 20 mg/kg, ip qd measured on day 19. As to conditions: MDA-MB-231, ip, 456 h, read-out: TGI. The class given is functional. In a few lines: (§2)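 Female SCID mice, right flank injected with 10 × 10^6 MDA-MB-231 cells in 1:1 matrigel-PBS; randomized, n = 6; dosing started at mean tumor volume ~100 mm3; vehicle 10% DMSO in saline. Study ended day 19; tumors excised and weighed; % inhibition = [(C − T)/C] × 100 from mean tumor weights versus vehicle. Mann-Whitney test.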
A general note: In xenograft studies the graft and the host belong to different species.

The test system of data set [15] is MDA-MB-231. The data set is described as follows: Antitumor activity against MCT4 expressing human MDA-MB-231 cells coexpressing luciferase xenografted in SCID mouse assessed as tumor growth inhibition at 100 mg/kg, administered via oral gavage qd measured on day 19. The class given is functional. As to conditions: MDA-MB-231, po, 456 h, read-out: TGI. In outline:
as §2

For data set [16], the system named is MDA-MB-231. The data set is described as follows: Antitumor activity against MCT4 expressing human MDA-MB-231 cells coexpressing luciferase xenografted in SCID mouse assessed as tumor growth inhibition at 0.5 mg/kg, ip for 5 days per week measured on day 19. The class given is functional. As to conditions: MDA-MB-231, ip, read-out: TGI. In a few lines:
as §2

Molecules are shown by their SMILES.

`O=C(O)c1cc2ccc(N(Cc3ccccc3)Cc3ccccc3)cc2oc1=O`: the IC50 was 0.09 µM in data set [1], more than 250 µM in data set [2] and 240 µM in the data set with MDA-MB-231 [3]. Moreover, the Drug recovery in data set [4] was found to be 34%; in data set [5], 55%. Further, the Ratio in data set [6] came to 0.2. Further, the Activity result in the data set with Mus musculus [7], in the data set with Mus musculus [8], in the data set with Mus musculus [9], with Mus musculus [10], with Mus musculus [11] and in the data set on Mus musculus [12] was “Non-toxic” each time. In addition, the inhibition in vivo at 20 mg/kg in data set [13] worked out at 77%; in the data set with MDA-MB-231 [14], 10%. In addition, the inhibition in vivo at 100 mg/kg in the data set with MDA-MB-231 [15] stood at 13%.

With `CC(CCc1ccccc1)NCC(O)c1ccc(O)c(C(N)=O)c1` (stereo not given) [LABETALOL], the values for the Drug recovery in data set [4] and in data set [5] were 66% and 72%, respectively.

For `CNC(=C[N+](=O)[O-])NCCSCc1ccc(CN(C)C)o1` [RANITIDINE], the Drug recovery in [5] is 85%.

With `Cn1nnc2c(C(N)=O)ncn2c1=O` [TEMOZOLOMIDE], the inhibition in vivo at 20 mg/kg in [13] is 81%.

For `C=CCN(CC=C)c1ccc2cc(C(=O)O)c(=O)oc2c1`, the values for the IC50 (in [1]; in [2]; in the data set with MDA-MB-231 [3]) were 0.17 µM, more than 250 µM and more than 250 µM, respectively.

Regarding `C#CCN(CC#C)c1ccc2cc(C(=O)O)c(=O)oc2c1`, the values for the IC50 (in [1]; in data set [2]; with MDA-MB-231 [3]) were 0.21 µM, more than 250 µM and more than 250 µM, respectively.

Consider `COc1cc2c(c(OC)c1OC)-c1ccc(OC)c(=O)cc1[C@@H](NC(C)=O)CC2` [COLCHICINE], for which the Drug recovery in data set [4] stood at 75%.

Regarding `CCCN(CCC)c1ccc2cc(C(=O)O)c(=O)oc2c1`, the figures for the IC50 (in data set [1]; in [2]; in the data set with MDA-MB-231 [3]) were 0.45 µM, more than 250 µM and more than 250 µM, respectively.

As for `O=C(O)c1cc2ccc(N3CCCC3)cc2oc1=O`, the IC50 in data set [1] is 0.38 µM; in data set [2], more than 250 µM; in the data set on MDA-MB-231 [3] it was more than 250 µM.

As to `CC(C)NCC(O)COc1cccc2ccccc12` (stereo not given) [PROPRANOLOL], the figures for the Drug recovery in data set [4] and in data set [5] were 67% and 80%, respectively.

For `COc1cccc2c1C(=O)c1c(O)c3c(c(O)c1C2=O)C[C@@](O)(C(=O)CO)C[C@@H]3O[C@H]1C[C@H](N)[C@H](O)[C@H](C)O1` [DOXORUBICIN], the inhibition in vivo at 0.5 mg/kg in the data set with MDA-MB-231 [16] turned out to be 50%.

Broadly, the IC50 is the midpoint of a concentration-inhibition curve.
